Test results published in ChEMBL document CHEMBL3784971, “Synthesis, characterization, antimicrobial and biofilm inhibitory studies of new esterquats” (Bioorg Med Chem Lett, 2016).

Experiments:
Candida parapsilosis [1] = test: Antimicrobial activity against Candida parapsilosis MTCC 1744 assessed as growth inhibition after 24 hrs by agar well diffusion method; type: functional; conditions: Lodderomyces parapsilosis, MTCC 1744, 24 h
Candida albicans [2] = test: Antimicrobial activity against Candida albicans MTCC 227 assessed as growth inhibition after 24 hrs by agar well diffusion method; type: functional; conditions: MTCC 227, 24 h
Candida albicans [3] = test: Fungicidal activity against Candida albicans MTCC 1637 after 24 hrs by serial dilution method; type: functional; conditions: MTCC 1637, 24 h
Candida albicans [4] = test: Antimicrobial activity against Candida albicans MTCC 3958 assessed as growth inhibition after 24 hrs by agar well diffusion method; type: functional; conditions: MTCC 3958, 24 h
[Candida] aaseri [5] = Fungicidal activity against Candida aaseri MTCC 1962 after 24 hrs by serial dilution method; type: functional; conditions: Yamadazyma aaseri, MTCC 1962, 24 h
Pichia sporocuriosa [6] = test: Antimicrobial activity against Issatchenkia hanoiensis MTCC 4755 assessed as growth inhibition after 24 hrs by agar well diffusion method; type: functional; conditions: MTCC 4755, 24 h
Pichia sporocuriosa [7] = test: Fungicidal activity against Issatchenkia hanoiensis MTCC 4755 after 24 hrs by serial dilution method; type: functional; conditions: MTCC 4755, 24 h
Candida albicans [8] = test: Antimicrobial activity against Candida albicans MTCC 3018 assessed as growth inhibition after 24 hrs by agar well diffusion method; type: functional; conditions: MTCC 3018, 24 h
Bacillus subtilis [9] = test: Antibiofilm activity against Bacillus subtilis MTCC 121 after 24 hrs by crystal violet staining based assay; type: functional, organism-based; conditions: MTCC 121, 24 h
How it was run: (§1)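 Biofilm inhibition tested for amine esters and esterquats. IC50 values (µg/mL) are the mean of three determinations, with ciprofloxacin as reference.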

[Candida] aaseri [10] = Antimicrobial activity against Candida aaseri MTCC 1962 assessed as growth inhibition after 24 hrs by agar well diffusion method; type: functional; conditions: Yamadazyma aaseri, MTCC 1962, 24 h
Staphylococcus aureus [11] = test: Bactericidal activity against Staphylococcus aureus MLS16 MTCC 2940 after 24 hrs by serial dilution method; type: functional; conditions: MLS16 MTCC 2940, 24 h
Nakaseomyces glabratus [12] = test: Fungicidal activity against Candida glabrata MTCC 3019 after 24 hrs by serial dilution method; type: functional; conditions: MTCC 3019, 24 h
Candida albicans [13] = test: Antimicrobial activity against Candida albicans MTCC 3017 assessed as growth inhibition after 24 hrs by agar well diffusion method; type: functional; conditions: MTCC 3017, 24 h
Candida albicans [14] = test: Antimicrobial activity against Candida albicans MTCC 7315 assessed as growth inhibition after 24 hrs by agar well diffusion method; type: functional; conditions: MTCC 7315, 24 h
Candida albicans [15] = test: Fungicidal activity against Candida albicans MTCC 3018 after 24 hrs by serial dilution method; type: functional; conditions: MTCC 3018, 24 h
Candida albicans [16] = test: Fungicidal activity against Candida albicans MTCC 3017 after 24 hrs by serial dilution method; type: functional; conditions: MTCC 3017, 24 h
Bacillus subtilis [17] = test: Antimicrobial activity against Bacillus subtilis MTCC 121 assessed as growth inhibition after 24 hrs by agar well diffusion method; type: functional; conditions: MTCC 121, 24 h
Candida albicans [18] = test: Antimicrobial activity against Candida albicans MTCC 183 assessed as growth inhibition after 24 hrs by agar well diffusion method; type: functional; conditions: MTCC 183, 24 h
Candida albicans [19] = test: Fungicidal activity against Candida albicans MTCC 227 after 24 hrs by serial dilution method; type: functional; conditions: MTCC 227, 24 h
Candida albicans [20] = test: Fungicidal activity against Candida albicans MTCC 183 after 24 hrs by serial dilution method; type: functional; conditions: MTCC 183, 24 h
Candida albicans [21] = test: Antimicrobial activity against Candida albicans MTCC 4748 assessed as growth inhibition after 24 hrs by agar well diffusion method; type: functional; conditions: MTCC 4748, 24 h
Candida albicans [22] = test: Fungicidal activity against Candida albicans MTCC 854 after 24 hrs by serial dilution method; type: functional; conditions: MTCC 854, 24 h
Pseudomonas aeruginosa = test: Antimicrobial activity against Pseudomonas aeruginosa MTCC 2453 assessed as growth inhibition after 24 hrs by agar well diffusion method; type: functional; conditions: MTCC 2453, 24 h
Micrococcus luteus [23] = test: Bactericidal activity against Micrococcus luteus MTCC 2470 after 24 hrs by serial dilution method; type: functional; conditions: MTCC 2470, 24 h
Candida albicans [24] = test: Fungicidal activity against Candida albicans MTCC 3958 after 24 hrs by serial dilution method; type: functional; conditions: MTCC 3958, 24 h
Staphylococcus aureus [25] = test: Antimicrobial activity against Staphylococcus aureus MTCC 96 assessed as growth inhibition after 24 hrs by agar well diffusion method; type: functional; conditions: MTCC 96, 24 h
Raoultella planticola [26] = test: Antimicrobial activity against Klebsiella planticola MTCC 530 assessed as growth inhibition after 24 hrs by agar well diffusion method; type: functional; conditions: MTCC 530, 24 h
Raoultella planticola [27] = test: Bactericidal activity against Klebsiella planticola MTCC 530 after 24 hrs by serial dilution method; type: functional; conditions: MTCC 530, 24 h
Micrococcus luteus [28] = test: Antimicrobial activity against Micrococcus luteus MTCC 2470 assessed as growth inhibition after 24 hrs by agar well diffusion method; type: functional; conditions: MTCC 2470, 24 h
Escherichia coli [29] = test: Bactericidal activity against Escherichia coli MTCC 739 after 24 hrs by serial dilution method; type: functional; conditions: MTCC 739, 24 h
Candida albicans [30] = test: Fungicidal activity against Candida albicans MTCC 4748 after 24 hrs by serial dilution method; type: functional; conditions: MTCC 4748, 24 h
Bacillus subtilis [31] = test: Bactericidal activity against Bacillus subtilis MTCC 121 after 24 hrs by serial dilution method; type: functional; conditions: MTCC 121, 24 h
Staphylococcus aureus [32] = test: Antibiofilm activity against Staphylococcus aureus MTCC 96 after 24 hrs by crystal violet staining based assay; type: functional, organism-based; conditions: MTCC 96, 24 h; how it was run: as §1
Micrococcus luteus [33] = test: Antibiofilm activity against Micrococcus luteus MTCC 2470 after 24 hrs by crystal violet staining based assay; type: functional, organism-based; conditions: MTCC 2470, 24 h; how it was run: as §1
Pichia kudriavzevii [34] = test: Antimicrobial activity against Candida krusei MTCC 3020 assessed as growth inhibition after 24 hrs by agar well diffusion method; type: functional; conditions: MTCC 3020, 24 h
Nakaseomyces glabratus [35] = test: Antimicrobial activity against Candida glabrata MTCC 3019 assessed as growth inhibition after 24 hrs by agar well diffusion method; type: functional; conditions: MTCC 3019, 24 h
Candida albicans [36] = test: Antimicrobial activity against Candida albicans MTCC 1637 assessed as growth inhibition after 24 hrs by agar well diffusion method; type: functional; conditions: MTCC 1637, 24 h
Escherichia coli [37] = test: Antimicrobial activity against Escherichia coli MTCC 739 assessed as growth inhibition after 24 hrs by agar well diffusion method; type: functional; conditions: MTCC 739, 24 h
Staphylococcus aureus [38] = test: Bactericidal activity against Staphylococcus aureus MTCC 96 after 24 hrs by serial dilution method; type: functional; conditions: MTCC 96, 24 h
Pichia kudriavzevii [39] = test: Fungicidal activity against Candida krusei MTCC 3020 after 24 hrs by serial dilution method; type: functional; conditions: MTCC 3020, 24 h
Staphylococcus aureus [40] = test: Antimicrobial activity against Staphylococcus aureus MLS16 MTCC 2940 assessed as growth inhibition after 24 hrs by agar well diffusion method; type: functional; conditions: MLS16 MTCC 2940, 24 h
Staphylococcus aureus [41] = test: Antibiofilm activity against Staphylococcus aureus MLS16 MTCC 2940 after 24 hrs by crystal violet staining based assay; type: functional, organism-based; conditions: MLS16 MTCC 2940, 24 h; how it was run: as §1
Candida parapsilosis [42] = test: Fungicidal activity against Candida parapsilosis MTCC 1744 after 24 hrs by serial dilution method; type: functional; conditions: Lodderomyces parapsilosis, MTCC 1744, 24 h
Candida albicans [43] = test: Fungicidal activity against Candida albicans MTCC 7315 after 24 hrs by serial dilution method; type: functional; conditions: MTCC 7315, 24 h
Candida albicans [44] = test: Antimicrobial activity against Candida albicans MTCC 854 assessed as growth inhibition after 24 hrs by agar well diffusion method; type: functional; conditions: MTCC 854, 24 h

CCCCCCNCCCCCCCCCCC(=O)OC
> 125 mg/L: MIC (Pseudomonas aeruginosa) | MIC (Raoultella planticola [26]) | MBC (Raoultella planticola [27]) | MBC (Escherichia coli [29]) | MIC (Escherichia coli [37])
62.5 mg/L: MIC (Candida albicans [14]) | MFC (Candida albicans [15]) | MFC (Candida albicans [20]) | MIC (Candida albicans [21]) | MFC (Candida albicans [24]) | MFC (Candida albicans [30]) | MFC (Candida parapsilosis [42]) | MFC (Candida albicans [43])
7.8 mg/L: MBC (Staphylococcus aureus [11]) | MIC (Bacillus subtilis [17]) | MBC (Staphylococcus aureus [38])
4.2 mg/L: IC50 (Bacillus subtilis [9])
2.2 mg/L: IC50 (Micrococcus luteus [33])
15.6 mg/L: MIC ([Candida] aaseri [10]) | MIC (Candida albicans [13]) | MIC (Micrococcus luteus [28]) | MBC (Bacillus subtilis [31]) | MIC (Pichia kudriavzevii [34]) | MIC (Candida albicans [36]) | MIC (Candida albicans [44])
2.6 mg/L: IC50 (Staphylococcus aureus [32])
3.9 mg/L: MIC (Staphylococcus aureus [25]) | MIC (Staphylococcus aureus [40]) | IC50 (Staphylococcus aureus [41])
31.2 mg/L: MIC (Candida parapsilosis [1]) | MIC (Candida albicans [2]) | MFC (Candida albicans [3]) | MIC (Candida albicans [4]) | MFC ([Candida] aaseri [5]) | MIC (Pichia sporocuriosa [6]) | MFC (Pichia sporocuriosa [7]) | MIC (Candida albicans [8]) | MFC (Nakaseomyces glabratus [12]) | MFC (Candida albicans [16]) | MIC (Candida albicans [18]) | MFC (Candida albicans [19]) | MFC (Candida albicans [22]) | MBC (Micrococcus luteus [23]) | MIC (Nakaseomyces glabratus [35]) | MFC (Pichia kudriavzevii [39])
